Data published in ChEMBL document CHEMBL4177770, “Discovery of MK-6169, a Potent Pan-Genotype Hepatitis C Virus NS5A Inhibitor with Optimized Activity against Common Resistance-Associated Substitutions” (J Med Chem, 2018).
Where a chain is given by its changes, count along the chain named.

Assays:
[1] = molecular target: T1, Nonstructural protein 5A (Hepatitis C virus) (UniProt Q5L478); assay: Inhibition of NS5A in HCV genotype 1a infected in HuH7 replicon cells assessed as decrease in viral replication after 3 days by RT-PCR method; type: cell-based; settings: Hepatitis C virus subtype 1a
T1 sequence (whole entry): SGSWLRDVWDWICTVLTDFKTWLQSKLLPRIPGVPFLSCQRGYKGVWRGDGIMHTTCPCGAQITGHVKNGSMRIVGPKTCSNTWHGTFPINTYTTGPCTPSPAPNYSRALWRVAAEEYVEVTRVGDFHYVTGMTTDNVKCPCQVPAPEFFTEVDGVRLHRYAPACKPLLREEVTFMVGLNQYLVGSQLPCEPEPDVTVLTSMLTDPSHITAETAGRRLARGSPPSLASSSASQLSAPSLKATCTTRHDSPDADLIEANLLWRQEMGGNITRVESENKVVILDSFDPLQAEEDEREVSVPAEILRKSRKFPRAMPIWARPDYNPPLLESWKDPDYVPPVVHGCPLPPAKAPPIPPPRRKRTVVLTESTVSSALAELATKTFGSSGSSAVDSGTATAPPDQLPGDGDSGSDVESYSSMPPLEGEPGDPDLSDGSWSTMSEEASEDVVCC

[2] = molecular target: T1, Nonstructural protein 5A (Hepatitis C virus); assay: Inhibition of NS5A in HCV genotype 1b infected in HuH7 replicon cells assessed as decrease in viral replication after 3 days by RT-PCR method; type: cell-based; settings: Hepatitis C virus subtype 1b
[3] = molecular target: T1, Nonstructural protein 5A (Hepatitis C virus); assay: Inhibition of NS5A L31M mutant in HCV genotype 2b infected in HuH7 replicon cells assessed as decrease in viral replication after 3 days by RT-PCR method; type: cell-based; settings: Hepatitis C virus subtype 2b
[4] = molecular target: T1, Nonstructural protein 5A (Hepatitis C virus); assay: Inhibition of NS5A in HCV genotype 3a infected in HuH7 replicon cells assessed as decrease in viral replication after 3 days by RT-PCR method; type: cell-based; settings: Hepatitis C virus subtype 3a
[5] = molecular target: T1, Nonstructural protein 5A (Hepatitis C virus); assay: Inhibition of NS5A in HCV genotype 4a infected in HuH7 replicon cells assessed as decrease in viral replication after 3 days by RT-PCR method; type: cell-based; settings: Hepatitis C virus subtype 4a
[6] = tested on: T2, Nonstructural protein 5A (Hepatitis C virus), Q5L478 [Y93H]; assay: Inhibition of NS5A Y93H mutant in HCV genotype 1a infected in HuH7 replicon cells assessed as decrease in viral replication after 3 days by RT-PCR method; type: cell-based; settings: Hepatitis C virus subtype 1a
T2 sequence (whole entry): T1 sequence (whole entry) with Y93H

[7] = molecular target: T1, Nonstructural protein 5A (Hepatitis C virus); assay: Inhibition of NS5A L31V mutant in HCV genotype 1a infected in HuH7 replicon cells assessed as decrease in viral replication after 3 days by RT-PCR method; type: cell-based; settings: Hepatitis C virus subtype 1a
[8] = Half life in Wistar Han rat at 2 mg/kg, iv by LC/MS method; type: ADME, organism-based; settings: in vivo
Outline: (§1)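 Male Wistar Han rats, two per group, dosed IV at 2 mg/kg in 60% PEG200. Plasma was obtained by centrifuging the blood, and compound concentrations were measured by LC/MS.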

[9] = Half life in Beagle dog at 1 mg/kg, iv by LC/MS method; type: ADME, organism-based, Canis lupus familiaris; settings: in vivo
Outline: (§2)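 Beagle dogs, two animals per group, dosed IV at 1 mg/kg in 60% PEG200. Plasma was prepared from collected blood by centrifugation, and compound was quantified by LC/MS.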

[10] = Clearance in Wistar Han rat at 2 mg/kg, iv by LC/MS method; type: ADME, organism-based; settings: in vivo; outline: as §1
[11] = Clearance in Beagle dog at 1 mg/kg, iv by LC/MS method; type: ADME, organism-based, Canis lupus familiaris; settings: in vivo; outline: as §2
[12] = AUC in Wistar Han rat at 10 mg/kg, po by LC/MS method; type: ADME, organism-based; settings: in vivo
Outline: (§3)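 Male Wistar Han rats, two per dosing group, dosed orally at 10 mg/kg in 10% TWEEN. Plasma was separated from collected blood by centrifugation and analysed by LC/MS.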

[13] = AUC in Beagle dog at 5 mg/kg, po by LC/MS method; type: ADME, organism-based, Canis lupus familiaris; settings: in vivo
Outline: (§4)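 Beagle dogs, two animals per dosing group. Oral dose was given in 10% TWEEN. Blood was collected and spun to plasma, and plasma compound levels were measured by LC/MS.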

[14] = Cmax in Wistar Han rat at 10 mg/kg, po by LC/MS method; type: ADME, organism-based; design: dose 10 mg/kg, route oral; settings: in vivo; outline: as §3
[15] = Cmax in Beagle dog at 5 mg/kg, po by LC/MS method; type: ADME, organism-based, Canis lupus familiaris; design: dose 5 mg/kg, route oral; settings: in vivo; outline: as §4
[16] = Drug level in Wistar Han rat at 10 mg/kg, po measured at 24 hrs by LC/MS method; type: ADME, organism-based; settings: in vivo, read-out: Drug uptake; outline: as §3
[17] = Drug level in Beagle dog at 5 mg/kg, po measured at 24 hrs by LC/MS method; type: ADME, organism-based, Canis lupus familiaris; settings: in vivo, read-out: Drug uptake; outline: as §4
[18] = Oral bioavailability in Wistar Han rat at 10 mg/kg by LC/MS method; type: ADME, organism-based; settings: in vivo; outline: as §3
[19] = Oral bioavailability in Beagle dog at 5 mg/kg by LC/MS method; type: ADME, organism-based, Canis lupus familiaris; settings: in vivo; outline: as §4
[20] = Tmax in Wistar Han rat at 10 mg/kg, po by LC/MS method; type: ADME, organism-based; settings: in vivo; outline: as §3
[21] = MRT in Wistar Han rat at 10 mg/kg, po by LC/MS method; type: ADME, organism-based; settings: in vivo; outline: as §3
[22] = AUC in Wistar Han rat at 100 mg/kg, po by LC/MS method; type: ADME, organism-based; settings: in vivo
Outline: (§5)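 Single rising oral dose study in fed male Wistar Han rats, dosed PO in 10% TWEEN at the indicated doses. Plasma was obtained by centrifuging the blood, and compound levels were determined by LC/MS.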

[23] = Cmax in Wistar Han rat at 100 mg/kg, po by LC/MS method; type: ADME, organism-based; design: dose 100 mg/kg, route oral; settings: in vivo; outline: as §5
[24] = Drug level in Wistar Han rat at 100 mg/kg, po measured at 24 hrs by LC/MS method; type: ADME, organism-based; settings: in vivo, read-out: Drug uptake; outline: as §5
[25] = Tmax in Wistar Han rat at 100 mg/kg, po by LC/MS method; type: ADME, organism-based; settings: in vivo; outline: as §5
[26] = MRT in Wistar Han rat at 100 mg/kg, po by LC/MS method; type: ADME, organism-based; settings: in vivo; outline: as §5
[27] = AUC in Wistar Han rat at 300 mg/kg, po by LC/MS method; type: ADME, organism-based; settings: in vivo; outline: as §5
[28] = Cmax in Wistar Han rat at 300 mg/kg, po by LC/MS method; type: ADME, organism-based; design: dose 300 mg/kg, route oral; settings: in vivo; outline: as §5
[29] = Drug level in Wistar Han rat at 300 mg/kg, po measured at 24 hrs by LC/MS method; type: ADME, organism-based; settings: in vivo, read-out: Drug uptake; outline: as §5
[30] = Tmax in Wistar Han rat at 300 mg/kg, po by LC/MS method; type: ADME, organism-based; settings: in vivo; outline: as §5
[31] = MRT in Wistar Han rat at 300 mg/kg, po by LC/MS method; type: ADME, organism-based; settings: in vivo; outline: as §5

| SMILES | EC90 [1] [pM] | EC90 [2] [pM] | EC90 [3] [pM] | EC90 [4] [pM] | EC90 [5] [pM] | EC90 [6] [pM] | EC90 [7] [pM] | half-life [8] [h] | half-life [9] [h] | clearance [10] [mL/min/kg] | clearance [11] [mL/min/kg] | AUC [12] [µM·h] | AUC [13] [µM·h] | Cmax [14] [nM] | Cmax [15] [nM] | concentration at 24 h [16] [nM] | concentration at 24 h [17] [nM] | bioavailability [18] [%] | bioavailability [19] [%] | Tmax [20] [h] | other results |
| --- | --- | --- | --- | --- | --- | --- | --- | --- | --- | --- | --- | --- | --- | --- | --- | --- | --- | --- | --- | --- | --- |
| COC(=O)N[C@H](C(=O)N1CCC[C@H]1c1ncc(-c2cc(F)c3c(c2)O[C@@H](c2ccc(C4CC4)s2)n2c-3cc3cc(-c4cnc([C@@H]5CCCN5C(=O)[C@@H](NC(=O)OC)C5C[C@@H](C)O[C@@H](C)C5)[nH]4)ccc32)[nH]1)C(C)C (some centres not stated) | 4 | 4 | 25 | 8 | 7 | 27 | 5 | 5.1 | 7.2 | 11 | 3 | 0.33 to 0.92 | 2.42 | 67 to 80 | 330 | 3 to 5 | 11 | 5.9 | 8.5 | 4 | MRT [21]: 9 h; AUC [22]: 1.95 µM·h; Cmax [23]: 220 nM; concentration at 24 h [24]: 27 nM; Tmax [25]: 2 h; MRT [26]: 17 h; AUC [27]: 4.08 µM·h; Cmax [28]: 390 nM; concentration at 24 h [29]: 40 nM; Tmax [30]: 6 h; MRT [31]: 11 h |
| COC(=O)N[C@H](C(=O)N1CCC[C@H]1c1ncc(-c2cc(F)c3c(c2)O[C@@H](c2ccc(C4CC4)s2)n2c-3cc3cc(-c4cnc([C@@H]5CCCN5C(=O)[C@@H](NC(=O)OC)C5C[C@@H](C)O[C@H](C)C5)[nH]4)ccc32)[nH]1)C(C)C (some centres not stated) | 4 | 4 | 12 | 7 | 7 | 15 | 4 | 3.6 | 11.3 | 11 | 2.6 | 0.31 to 0.93 | 5.05 | 50 to 119 | 640 | 1 to 4 | 87 | 6.3 | 18.7 | 3 | MRT [21]: 6 h; AUC [22]: 2.07 µM·h; Cmax [23]: 240 nM; concentration at 24 h [24]: 9 nM; Tmax [25]: 3 h; MRT [26]: 7.6 h; AUC [27]: 5.58 µM·h; Cmax [28]: 510 nM; concentration at 24 h [29]: 29 nM; Tmax [30]: 7 h; MRT [31]: 9.3 h |
